Each structure is given as a SMILES string.

Assay [1] has as its target T1, N-lysine methyltransferase KMT5A (Homo sapiens, UniProt Q9NQR1).
T1 sequence (Q9NQR1 whole entry): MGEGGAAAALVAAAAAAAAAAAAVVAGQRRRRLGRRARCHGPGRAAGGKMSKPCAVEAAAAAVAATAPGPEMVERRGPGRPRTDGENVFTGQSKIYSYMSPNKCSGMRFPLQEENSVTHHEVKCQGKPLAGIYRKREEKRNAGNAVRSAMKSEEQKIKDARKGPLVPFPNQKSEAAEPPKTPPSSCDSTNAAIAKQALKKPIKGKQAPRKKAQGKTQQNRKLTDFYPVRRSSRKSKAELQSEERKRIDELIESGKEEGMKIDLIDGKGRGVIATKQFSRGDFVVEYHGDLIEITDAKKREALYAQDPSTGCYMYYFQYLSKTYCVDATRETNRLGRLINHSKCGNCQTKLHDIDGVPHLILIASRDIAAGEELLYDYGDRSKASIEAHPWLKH
Nature of the assay: Inhibition of SETD8 assessed as hydrolysis of S-adenosyl-L-homocysteine after 2 mins by SAHH-coupled fluorescence assay. The gist of the method:
(§1)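 Same coupled ThioGlo readout (25 mM potassium phosphate pH 7.5, 25 μM SAM, 5 μM SAHH, adenosine deaminase), 4 nM–16 μM inhibitor with 2 min preincubation, 20 min fluorescence at 360/528 nm. Enzyme and substrate by target: SETD7 200 nM with 100 μM H3(1–25); SETD8 250 nM with 500 μM H4(1–24); SUV39H2 100 nM with 200 μM H3K9Me1(1–15).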

The target of assay [2] is T2, Histone-lysine N-methyltransferase EHMT1 (Homo sapiens, UniProt Q9H9B1).
T2 sequence (Q9H9B1 whole entry): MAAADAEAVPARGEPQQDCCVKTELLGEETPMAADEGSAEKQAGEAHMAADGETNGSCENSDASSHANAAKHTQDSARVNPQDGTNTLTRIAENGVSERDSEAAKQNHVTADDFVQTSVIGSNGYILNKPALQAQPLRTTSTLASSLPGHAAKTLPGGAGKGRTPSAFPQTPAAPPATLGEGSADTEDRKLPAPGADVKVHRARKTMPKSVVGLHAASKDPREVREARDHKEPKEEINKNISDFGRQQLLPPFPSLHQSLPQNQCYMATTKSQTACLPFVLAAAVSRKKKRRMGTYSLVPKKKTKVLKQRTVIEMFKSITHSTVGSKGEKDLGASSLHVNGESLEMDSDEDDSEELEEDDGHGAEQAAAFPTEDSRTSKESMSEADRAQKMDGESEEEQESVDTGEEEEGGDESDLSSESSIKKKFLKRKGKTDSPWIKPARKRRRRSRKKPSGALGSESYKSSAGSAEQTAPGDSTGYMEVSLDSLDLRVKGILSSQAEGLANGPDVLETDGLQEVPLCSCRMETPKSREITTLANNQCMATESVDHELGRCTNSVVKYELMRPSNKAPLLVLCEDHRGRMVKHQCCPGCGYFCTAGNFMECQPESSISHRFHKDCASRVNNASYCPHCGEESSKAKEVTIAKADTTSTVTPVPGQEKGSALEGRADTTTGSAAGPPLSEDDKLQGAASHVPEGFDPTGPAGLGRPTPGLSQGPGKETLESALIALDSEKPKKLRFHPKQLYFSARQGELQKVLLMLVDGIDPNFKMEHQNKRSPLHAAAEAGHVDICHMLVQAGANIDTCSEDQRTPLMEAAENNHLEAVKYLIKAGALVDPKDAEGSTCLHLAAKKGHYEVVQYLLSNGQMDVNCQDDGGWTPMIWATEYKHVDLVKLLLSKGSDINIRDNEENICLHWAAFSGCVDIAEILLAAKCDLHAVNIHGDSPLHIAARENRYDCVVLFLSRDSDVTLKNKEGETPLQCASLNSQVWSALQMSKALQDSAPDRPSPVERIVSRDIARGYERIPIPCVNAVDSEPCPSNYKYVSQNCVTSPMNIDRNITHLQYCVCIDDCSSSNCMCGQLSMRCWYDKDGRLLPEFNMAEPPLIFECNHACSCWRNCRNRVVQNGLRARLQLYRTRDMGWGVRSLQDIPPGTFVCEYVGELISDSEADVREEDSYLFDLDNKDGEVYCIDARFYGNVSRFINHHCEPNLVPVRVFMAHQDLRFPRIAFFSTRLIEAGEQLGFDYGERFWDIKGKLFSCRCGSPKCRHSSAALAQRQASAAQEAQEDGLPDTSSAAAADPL
Nature of the assay: Inhibition of GLP assessed as hydrolysis of S-adenosyl-L-homocysteine after 2 mins by SAHH-coupled fluorescence assay. An outline of the steps:
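GLP at 100 nM was tested by SAHH/adenosine deaminase/ThioGlo coupling in pH 7.5 potassium phosphate buffer with EDTA, MgCl2, Triton X-100 and 25 μM SAM. Inhibitor (4 nM–16 μM) was preincubated 2 min before adding 20 μM H3(1–25). Fluorescence rise (360/528 nm) was tracked 20 min and background-subtracted. IC50 from two independent experiments.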

In another assay the test system is MDA-MB-231. The assay is described as follows: Cytotoxicity against human MDA-MB-231 cells assessed as cell viability after 48 hrs by MTT assay. In kind it is functional, cell-based. The following applies: MDA-MB-231, 48 h.
Assay [3] deals with Protein arginine N-methyltransferase 3 (Homo sapiens, UniProt O60678). The assay is described as follows: Inhibition of PRMT3 assessed as hydrolysis of S-adenosyl-L-homocysteine after 2 mins by SAHH-coupled fluorescence assay. The gist of the method: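 Enzyme-coupled fluorescence readout. Methyltransfer product SAH is converted to homocysteine by SAHH in the presence of adenosine deaminase, and homocysteine is detected with the thiol-sensitive dye ThioGlo. Buffer is 25 mM potassium phosphate pH 7.5 with 1 mM EDTA, 2 mM MgCl2 and 0.01% Triton X-100, plus 5 μM SAHH, 0.3 U/mL deaminase, 25 μM SAM and 15 μM ThioGlo. PRMT3 is at 500 nM. Inhibitor (4 nM–16 μM) is preincubated 2 min, then 10 μM H4(1–24) peptide starts the reaction. Fluorescence is followed for 20 min at ex 360/em 528 nm and background-corrected. IC50 is fitted from two independent experiments.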
Protein arginine N-methyltransferase 3, sequence (O60678 whole entry): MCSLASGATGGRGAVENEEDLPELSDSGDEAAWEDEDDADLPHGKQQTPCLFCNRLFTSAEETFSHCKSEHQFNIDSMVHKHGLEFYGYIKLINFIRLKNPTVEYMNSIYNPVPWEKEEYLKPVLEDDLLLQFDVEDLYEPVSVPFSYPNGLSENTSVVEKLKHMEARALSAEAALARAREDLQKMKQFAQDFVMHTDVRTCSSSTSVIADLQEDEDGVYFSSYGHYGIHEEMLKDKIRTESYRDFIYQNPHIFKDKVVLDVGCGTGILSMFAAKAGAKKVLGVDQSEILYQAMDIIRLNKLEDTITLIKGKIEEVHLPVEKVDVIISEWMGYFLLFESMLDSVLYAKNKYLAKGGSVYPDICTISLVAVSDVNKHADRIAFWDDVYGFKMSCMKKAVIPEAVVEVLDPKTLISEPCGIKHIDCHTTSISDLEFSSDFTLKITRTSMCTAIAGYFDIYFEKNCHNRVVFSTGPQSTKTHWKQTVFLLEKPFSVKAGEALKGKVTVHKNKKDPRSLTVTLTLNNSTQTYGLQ

Assay [4] concerns the target Histone-lysine N-methyltransferase SUV39H2 (Homo sapiens, UniProt Q9H5I1). The assay is described as follows: Inhibition of SUV39H2 assessed as hydrolysis of S-adenosyl-L-homocysteine after 2 mins by SAHH-coupled fluorescence assay. An outline of the steps: as §1
For assay [5], the target named is T3, Histone-lysine N-methyltransferase SETD7 (Homo sapiens, UniProt Q8WTS6).
T3 sequence (Q8WTS6 whole entry): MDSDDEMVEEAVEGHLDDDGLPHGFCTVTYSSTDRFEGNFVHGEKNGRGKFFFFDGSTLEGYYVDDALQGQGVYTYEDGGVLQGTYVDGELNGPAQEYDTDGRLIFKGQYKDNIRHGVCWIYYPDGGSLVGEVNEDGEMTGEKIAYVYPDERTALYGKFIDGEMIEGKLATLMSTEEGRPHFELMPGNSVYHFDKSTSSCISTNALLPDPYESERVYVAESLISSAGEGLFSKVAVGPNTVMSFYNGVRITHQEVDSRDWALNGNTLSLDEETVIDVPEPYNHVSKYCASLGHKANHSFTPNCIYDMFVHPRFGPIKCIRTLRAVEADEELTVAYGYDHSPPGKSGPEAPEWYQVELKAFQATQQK
The assay is described as follows: Inhibition of SETD7 assessed as hydrolysis of S-adenosyl-L-homocysteine after 2 mins by SAHH-coupled fluorescence assay. An outline of the steps:
as §1

Histone-lysine N-methyltransferase SUV39H2, sequence (Q9H5I1 whole entry): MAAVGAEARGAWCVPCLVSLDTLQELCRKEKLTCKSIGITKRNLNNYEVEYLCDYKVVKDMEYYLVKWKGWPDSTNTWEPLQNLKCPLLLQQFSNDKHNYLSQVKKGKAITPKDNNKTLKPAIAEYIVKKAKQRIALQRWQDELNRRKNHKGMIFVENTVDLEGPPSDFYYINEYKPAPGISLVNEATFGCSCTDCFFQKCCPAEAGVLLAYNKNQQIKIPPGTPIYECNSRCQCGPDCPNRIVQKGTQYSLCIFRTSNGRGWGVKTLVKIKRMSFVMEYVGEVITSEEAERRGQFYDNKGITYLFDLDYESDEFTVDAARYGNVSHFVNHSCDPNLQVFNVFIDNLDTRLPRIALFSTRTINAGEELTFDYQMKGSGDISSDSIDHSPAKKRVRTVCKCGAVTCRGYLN

In the case of `COc1cc2c(NC3CCN(C4CCCCC4)CC3)nc(N3CCCN(C(C)C)CC3)nc2cc1OCCCN1CCCCC1`, the IC50 is above 10 µM in assay [1]; below 0.015 µM in assay [2]; above 10 µM in assay [3]; above 10 µM in assay [4]; above 10 µM in assay [5]. For the same compound, the 50% effective concentration (EC50) with MDA-MB-231 was found to be 3.3 µM.

By IC50 is commonly meant the midpoint of a concentration-inhibition curve. Usually EC50 stands for the concentration at which the effect is half-maximal.

These data come from ChEMBL document CHEMBL1828613, “Optimization of cellular activity of G9a inhibitors 7-aminoalkoxy-quinazolines” (J Med Chem, 2011).
